Results taken from ChEMBL document CHEMBL3259664, “Optimization of an imidazopyridazine series of inhibitors of Plasmodium falciparum calcium-dependent protein kinase 1 (PfCDPK1)” (J Med Chem, 2014).

Legend:
[1] = Metabolic stability in human liver microsomes assessed as compound remaining measured at […]; type: ADME; conditions: read-out: Stability
[2] = Metabolic stability in mouse liver microsomes assessed as compound remaining measured at 30 mins; type: ADME; conditions: read-out: Stability
[3] = Lipophilicity, log D of the compound; type: physicochemical; conditions: octanol/water
[4] = Total plasma concentration in NMRI mouse infected with Plasmodium berghei ANKA at 50 mg/kg, po qd administered on day 1 to 3 post infection measured at 1 hr post last dose; type: ADME, organism-based; design: dose 50 mg/kg, route oral
Summary of the method: (§1)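 4-day Peters test in groups of 3 mice infected iv on day 0. Oral dosing was 50 mg/kg once daily at 4, 24, 48 and 72 h post-infection. The monohydrochloride salt was dissolved in 30:70 EtOH/Tween-80 and diluted 10-fold with water. Blood was sampled for total plasma compound levels.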

[5] = Total plasma concentration in NMRI mouse infected with Plasmodium berghei ANKA at 50 mg/kg, po qd administered on day 1 to 3 post infection measured at 4 hrs post last dose; type: ADME, organism-based; design: dose 50 mg/kg, route oral; summary of the method: as §1
Rattus norvegicus [6] = assay: Half life in rat at […], iv; type: ADME, organism-based; design: dose 4.5 mg/kg, route intravenous; conditions: in vivo
Rattus norvegicus [7] = assay: Volume of distribution in rat at […], iv and 21 mg/kg, po; type: ADME, organism-based; conditions: in vivo
[8] = Oral bioavailability in rat at 21 mg/kg; type: ADME, organism-based; conditions: in vivo

Structure (SMILES) | remaining [1] | remaining at 0.5 h [2] | logD [3] | also measured
N[C@H]1CC[C@H](Nc2ccc3ncc(-c4cnc(Nc5ccccn5)nc4)n3n2)CC1 | 99% | 93% | 1.1 | 
N[C@H]1CC[C@H](Nc2ccc3ncc(-c4cnc(Nc5ccccc5)nc4)n3n2)CC1 | 89% | 92% | 1.6 | 
N[C@H]1CC[C@H](Nc2ccc3ncc(-c4cnc(Nc5ncccc5F)nc4)n3n2)CC1 | 93% | 85% | 0.2 | 
N[C@H]1CC[C@H](Nc2ccc3ncc(-c4cnc(Nc5ncc(C(F)(F)F)cc5F)nc4)n3n2)CC1 | 69% | 93% | 1.6 | 
Cc1ccc(Nc2ncc(-c3cnc4ccc(N[C@H]5CC[C@H](N)CC5)nn34)cn2)nc1 | 92% | 100% | 1.1 | 
N[C@H]1CC[C@H](Nc2ccc3ncc(-c4cnc(NCc5ccccn5)nc4)n3n2)CC1 | 95% | 95% | 0.4 | 
CN1CCC(Nc2ccc3ncc(-c4cnc(Nc5ncccc5F)nc4)n3n2)CC1 | 98% | 85% | 1.4 | 
CN1CCC(Nc2ccc3ncc(-c4ccc(Nc5ncccc5F)nc4)n3n2)CC1 | 77% | 57% | 3.1 | 
Cc1ccc2ncc(-c3cnc(Nc4ncccc4F)nc3)n2n1 |  |  | 2.5 | 
Fc1cccnc1Nc1ncc(-c2cnc3ccc(N4CCNCC4)nn23)cn1 |  |  | 0.7 | 
CN1CCN(c2ccc3ncc(-c4cnc(Nc5ncccc5F)nc4)n3n2)CC1 |  |  | 2.2 | 
Fc1cccnc1Nc1ncc(-c2cnc3ccc(NCCN4CCOCC4)nn23)cn1 |  |  | 2.9 | 
CN1CCN(CCNc2ccc3ncc(-c4cnc(Nc5ncccc5F)nc4)n3n2)CC1 |  |  | 1.6 | 
Fc1cccnc1Nc1ncc(-c2cnc3ccc(NCCN4CCCC4)nn23)cn1 |  |  | 1.5 | 
Fc1cccnc1Nc1ncc(-c2cnc3ccc(N[C@H]4CC[C@H](N5CCOCC5)CC4)nn23)cn1 |  |  | 3.2 | 
Fc1cccnc1Nc1ncc(-c2cnc3ccc(N[C@H]4CC[C@H](N5CCCC5)CC4)nn23)cn1 |  |  | 1.9 | 
CN1CCC(Oc2ccc3ncc(-c4cnc(Nc5ncccc5F)nc4)n3n2)CC1 |  |  | 1.5 | 

Structure (SMILES) | remaining [1] | remaining at 0.5 h [2] | logD [3] | also measured
CN1CCC(Cc2ccc3ncc(-c4cnc(Nc5ncccc5F)nc4)n3n2)CC1 |  |  | 1.3 | 
CN1CCC(Nc2ccc3ncc(-c4ccc(Nc5ncccc5F)cc4)n3n2)CC1 | 80% | 47% | 3.2 | concentration at 1 h [4]: 1660 ng/mL; concentration at 4 h [5]: 1460 ng/mL
Fc1cccnc1Nc1ccc(-c2cnc3ccc(N[C@H]4CC[C@H](N5CCCC5)CC4)nn23)cn1 | 71% | 88% | 2.8 | 
Fc1cccnc1Nc1ccc(-c2cnc3ccc(N[C@H]4CC[C@H](N5CCCC5)CC4)nn23)cc1 | 60% | 82% | 3.3 | 
CN1CCC(Nc2ccc3ncc(-c4ccc(Nc5ncc(Cl)cc5F)cc4)n3n2)CC1 | 86% | 61% | 3.7 | 
Cc1ccc(F)c(Nc2ccc(-c3cnc4ccc(NC5CCN(C)CC5)nn34)cc2)n1 | 77% | 52% | 3.5 | 
CN1CCC(Nc2ccc3ncc(-c4ccc(Nc5ncc(F)cc5F)cc4)n3n2)CC1 | 78% | 58% | 3.7 | 
CN1CCC(Nc2ccc3ncc(-c4ccc(Nc5ccc(C(F)(F)F)cn5)cc4)n3n2)CC1 | 81% | 85% | 3.7 | 
CN1CCC(Nc2ccc3ncc(-c4ccc(Nc5cccc(C(F)(F)F)n5)cc4)n3n2)CC1 | 80% | 73% | 3.4 | 
N[C@H]1CC[C@H](Nc2ccc3ncc(-c4ccc(Nc5ncc(F)cc5F)cc4)n3n2)CC1 | 68% | 87% | 2 | 
N[C@H]1CC[C@H](Nc2ccc3ncc(-c4ccc(Nc5ncc(Cl)cc5F)cc4)n3n2)CC1 | 77% | 57% | 3.1 | 
Cc1ccc(F)c(Nc2ccc(-c3cnc4ccc(N[C@H]5CC[C@H](N)CC5)nn34)cc2)n1 | 83% | 90% | 2.2 | 
CN1CCC(Nc2ccc3ncc(-c4ccc(Nc5ncccc5F)cc4)n3n2)CC1.Cl |  |  |  | t1/2 (Rattus norvegicus [6]): 4 h; Vd (Rattus norvegicus [7]): 8 L/kg; bioavailability [8]: 70%
Fc1cccnc1Nc1ncc(-c2cnc3ccc(NC4CCNC4)nn23)cn1 (racemic) |  |  | 0.4 | 
CN1CCC(Nc2ccc3ncc(-c4cnc(Nc5ncccc5F)nc4)n3n2)C1 (racemic) |  |  | 1.5 | 
CN1CCC(Oc2ccc3ncc(-c4cnc(Nc5ncccc5F)nc4)n3n2)C1 (racemic) |  |  | 1.5 | 
